PubChem BioAssay AID463111 (Johns Hopkins Ion Channel Center, 2010)
The whole screen tested about 310,000 compounds, of which about 2,800 (0.9%) were called active.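 The calls were made as follows: active = B-score of the integrated calcium signal more than 4 SD below the library mean, with starting fluorescence not abnormally high; inactive = the rest.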 Many of the other results were omitted from the sample, so actives are more common in it than they were.

assay: RGS4 potentiators or activators, primary screen, cell-based, HEK293 M3R inducible RGS4, calcium flux (AID 463111); conditions: HEK293 M3R/inducible RGS4, carbachol calcium flux Fluo4, at 10 µM; hits give low values;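 as to B-score: negative B-score means reduced calcium response which marks RGS4 activation or potentiation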
Method in brief: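 Also added: carbachol at ECmax as muscarinic agonist stimulus; Assay system: HEK293 cells with stable M3R and inducible RGS4; Timing: overnight RGS4 induction, 30 min dye load 37 °C, 20 min compound RT; Measured by: Fluo4-AM (2 µM) calcium-flux fluorescence, kinetic read.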

Row | Compound | B-score
1 | CC(CCc1ccccc1)NC(=O)COC(=O)c1ccc(F)cc1 (stereo unspecified) | inactive
2 | COc1cccc(C(=O)OCc2cc(=O)oc3c(C)c(C)ccc23)c1OC | inactive
3 | CCc1ccc(OCC(=O)N(Cc2ccccc2)C2CCS(=O)(=O)C2)cc1 (stereo unspecified) | inactive
4 | CCOc1ccc(NC(=O)CN(C)CC(=O)NC(C)c2ccccc2)cc1OCC (stereo unspecified) | inactive
5 | CCOc1cccc(NC(=O)Cn2nc(-c3ccc4c(c3)OCCO4)ccc2=O)c1 | inactive
6 | O=C(CN1CCCCCC1)Nc1ccc(Br)cc1[N+](=O)[O-] | inactive
7 | O=C(CCCCCn1c(=S)[nH]c2cc3c(cc2c1=O)OCO3)N1CCN(c2ccc(F)cc2)CC1 | inactive
8 | CCCOc1ccc(C2c3c(oc4cc(C)c(C)cc4c3=O)C(=O)N2CCCN2CCOCC2)cc1 (stereo unspecified) | inactive
9 | O=C(/C=C/c1ccc([N+](=O)[O-])o1)NNC(=O)c1ccc(F)cc1 | inactive
10 | CCOC(=O)c1ccc(-n2c(CCC(=O)O)ccc2-c2ccccc2)cc1 | inactive
11 | Cc1cc(C)c(NC(=O)C[N+](C)(C)CC(O)COc2cccc3ccccc23)c(C)c1 (stereo unspecified) | inactive
12 | CCOC(=O)C1=C(NC(=S)NC(=O)c2ccccc2)c2ccccc2CC1(C)C | -9.14 (active)
13 | COc1ccc(-c2cc(C(=O)N(C)CC(=O)Nc3ccccc3Cl)c3ccccc3n2)cc1OC | inactive
14 | CCc1ccc(C(=O)NC(=S)Nc2ccccc2N2CCOCC2)cc1 | inactive
15 | CC(=O)Nc1ccc(/C(C)=N/NC(=O)CN(c2ccccc2Br)S(C)(=O)=O)cc1 | inactive
16 | COc1ccccc1NC(=O)CCCc1c[nH]c2ccccc12 | inactive
17 | O=C(/C=C/c1ccc(F)cc1)Nc1cccc(S(=O)(=O)Nc2cccc(C(F)(F)F)c2)c1 | inactive
18 | C=CCOc1ccc(/C=C/C(=O)OCC(=O)NCC2CCCO2)cc1 (stereo unspecified) | inactive
19 | CN(C)CCCN(C(=O)c1ccc(S(=O)(=O)N2CCCCCC2)cc1)c1nc2ccc(Br)cc2s1 | inactive
20 | CN(C(=O)c1cccc(OC2CCN(S(=O)(=O)N(C)C)CC2)c1)C1CCOC1 (stereo unspecified) | inactive
21 | O=[N+]([O-])c1cc([N+](=O)[O-])c(Oc2cc(F)cc(F)c2F)cc1NN1CCCCC1 | -7.39 (active)
22 | Cc1ccc(-c2cc(C(=O)Nc3nn[nH]n3)c3ccccc3n2)c(C)c1 | inactive
23 | CCC1CCCCN1CCCNC(=O)C1CCC(Cn2c(=O)[nH]c3ccccc3c2=O)CC1 (stereo unspecified) | inactive
24 | CCCn1c(SCC(=O)c2ccc3c(c2)OCCO3)nnc1C(C)C | inactive
25 | COc1ccc(NC(=O)CN(C)C(=O)c2cc(-c3ccc(C)o3)nc3ccccc23)cc1 | inactive
26 | COc1ccc(/C=C/C(=O)c2ccc(NS(=O)(=O)c3ccc(C)cc3)cc2)cc1O | inactive

Row | Compound | B-score
27 | CCN1C(=O)[C@H]2[C@@H](c3ccc(C)cc3)N3C(=O)N(c4cccc(Br)c4)C(=O)[C@@]3(CC)[C@H]2C1=O | inactive
28 | CCc1ccccc1NC(=O)[C@@H]1CCC(=O)N1C1OC(=O)c2c1ccc(OC)c2OC (stereo partly specified) | -8.3 (active)
29 | O=C(Oc1ccc([N+](=O)[O-])cc1)c1ccc(Cl)c(S(=O)(=O)N2CCCCC2)c1 | inactive
30 | O=C(c1ccc(-n2cnnn2)cc1)N1CCN(C(c2ccccc2)c2ccccc2)CC1 | -7.43 (active)
31 | CCC(Oc1ccccc1C)C(=O)Nc1ccc(S(=O)(=O)Nc2cc(C)on2)cc1 (stereo unspecified) | inactive
32 | CCOC(=O)N1CCN(C(=O)c2nn(-c3ccc(C)cc3)c(=O)c3c2c2ccccc2n3C)CC1 | inactive
33 | Cc1cc(S(=O)(=O)Nc2ccc(C(=O)NCC(c3ccco3)N3CCCC3)cc2)ccc1F (stereo unspecified) | inactive
34 | CC(C)c1nnc(NC(=O)COC(=O)/C=C/c2ccc([N+](=O)[O-])cc2)s1 | inactive
35 | CC1=CCC2C(=O)N(c3cccc(C(=O)NC(C)c4ccccc4)c3)C(=O)C2C1 (stereo unspecified) | inactive
36 | CC(=O)N/C(=C\c1ccc(F)cc1)C(=O)NC(Cc1ccccc1)C(=O)O (stereo unspecified) | inactive
37 | CC(C)(C)n1ncc2c(=O)n(Cc3ccc(Cl)cc3)cnc21 | inactive
38 | Cc1ccc(C)c(N2CCN(C(=O)CCCCCn3c(=S)[nH]c4ccc(N5CCOCC5)cc4c3=O)CC2)c1 | -10.9 (active)
39 | Cc1nn(CC(=O)Nc2ccc(C#N)cc2)c(C)c1[N+](=O)[O-] | inactive
40 | CC1CN(/C=C/C(=O)C(F)(F)F)CC(C)O1 (stereo unspecified) | inactive
41 | CC(C)c1ccc2c(c1)c(SC(C)(C)C)c(CC(C)(C)C(=O)O)n2Cc1ccc(Cl)cc1 | -7.99 (active)
42 | Cc1ccc(C)c(N2CCN(C(=O)CCCn3c(=O)c4cccn4c4cccnc43)CC2)c1 | -7.65 (active)
43 | CCCCN1C(=O)/C(=C2/Sc3ccc(Cl)cc3N2CC)SC1=S | inactive
44 | Cc1oc2c(F)c(F)c(F)c(F)c2c1S(=O)(=O)Nc1cccc(C(F)(F)F)c1 | -9.29 (active)
45 | O=S(=O)(c1ccc(Br)cc1)n1ccc2ccccc21 | -7.7 (active)
46 | Cn1cnnc1Sc1ccc(CN2CCN(C3CCCC3)C(CCO)C2)o1 (stereo unspecified) | inactive
47 | Cc1cc2c(cc1S(=O)(=O)CCC(=O)NCc1ccccc1)OCC(=O)N2 | inactive
48 | O=C1Nc2ccc(Br)cc2/C1=N/N=C/C1=C(N2CCOCC2)C(=C\c2ccccc2)/CC1 | inactive
49 | Cc1ccc(C(=O)N/C(=C\c2cccs2)C(=O)NCCc2ccccn2)cc1C | inactive
50 | Cn1nccc1C(=O)NC1CCCc2c1cnn2-c1ccccc1F (stereo unspecified) | inactive
51 | CC(C)=CCN1CCN(CCCc2ccccc2)CC1CCO (stereo unspecified) | inactive
